Measured values collected from several papers.
Lines come from different studies, so protocols differ.

Structure (SMILES) | test system | setting | endpoint | value
Cc1nc2ccc(F)cc2n1-c1nc(N)c(F)c(Nc2ccc(C(F)(F)F)cc2)n1 | cynomolgus monkey, plasma | oral, 2 mg/kg | bioavailability | 66%
Nc1cc(N2CCCCC2)nc(N)[n+]1[O-] | Caco-2 | 10 µM, 2 h, pH 7.4 | efflux ratio | 1.72
CC(C)(C)c1ccc(O)c(CN(Cc2cc(C(C)(C)C)ccc2O)C2CCC(NC(N)=O)CC2)c1 (centres unmarked) | male C57BL/6 mouse, brain | oral, 10 mg/kg, single dose | Tmax | 30 min
C[C@H]1O[C@@H](O[C@H]2[C@@H](O)C[C@H](O[C@H]3[C@@H](O)C[C@H](O[C@H]4CC[C@@]5(C)[C@H](CC[C@@H]6[C@@H]5C[C@@H](O)[C@]5(C)[C@@H](C7=CC(=O)OC7)CC[C@]65O)C4)O[C@@H]3C)O[C@@H]2C)C[C@H](O)[C@@H]1O | Caco-2 | 5 µM, 1 h | efflux ratio | 6.6
CCc1nc2c(C)cc(N3CCN(CC(=O)N4CC(O)C4)CC3)cn2c1N(C)c1nc(-c2ccc(F)cc2)c(C#N)s1 | human, plasma | oral, 20 mg, single dose, fed, healthy volunteers | Cmax | 89 ng/mL
CC(C)(O)c1cn(-c2ccc(-c3cc(F)c(CO)c(S(C)(=O)=O)c3)cc2)c(C(C)(C)c2cccc(F)c2Cl)n1 | male cynomolgus monkey, plasma | intravenous, 1 mg/kg, single dose | Vd | 3.2 L/kg
COc1cc(C(=O)NC2CCN(C)CC2)c(F)cc1Nc1ncc(C(F)(F)F)c(Oc2cccc3c2C(=O)N(C)C3)n1 | human, plasma | oral, 25 mg, single dose, patients | Cmax | 200 nM
CC(C)(O)c1cn(-c2ccc(-c3cc(F)c(CO)c(S(C)(=O)=O)c3)cc2F)c(C(C)(C)c2c(Cl)cccc2Cl)n1 | male cynomolgus monkey, plasma | oral, 3 mg/kg, single dose | bioavailability | 42%
CN1CCC(c2ccccc2CC(C)(C)Nc2nc(N3CCOCC3)nc(-n3c(C(F)F)nc4ccccc43)n2)CC1 | cynomolgus monkey, plasma | intravenous, 2 mg/kg, single dose | Vd | 8 L/kg
CC(C)(O)c1cn(-c2ccc(-c3cccc(S(C)(=O)=O)c3)cc2)c(C(C)(C)c2ccccc2Cl)n1 | male cynomolgus monkey, plasma | intravenous, 1 mg/kg, single dose | Vd | 1.3 L/kg
CO[C@H]1CC[C@H](N2C(=O)CNc3ncc(-c4ccc(C(C)(C)O)nc4)nc32)CC1 | human, plasma | oral, 45 mg, patients | Cmax | 269 ng/mL
